Measured values from different studies.
Each line is one published result; the experiments were not run side by side.
MTNR1A: Melatonin receptor type 1A (MTNR1A, Homo sapiens, UniProt P48039)
FLT3: Receptor-type tyrosine-protein kinase FLT3 (FLT3, Homo sapiens, UniProt P36888)
F2 trypsin-like site: Prothrombin, trypsin-like site (F2, Bos taurus, UniProt P00735)
CYP51: Sterol 14-alpha demethylase (CYP51, Trypanosoma cruzi, UniProt Q7Z1V1)
HTR2C: 5-hydroxytryptamine receptor 2C (HTR2C, Homo sapiens, UniProt P28335)
Tmem97: Sigma intracellular receptor 2 (Tmem97, Rattus norvegicus, UniProt Q5U3Y7)

The EC50 of `CCc1nnc(SCc2cc(C(=O)OC)cs2)[nH]1` is reported as 17.8 nM (MTNR1A; cAMP, agonist, luciferase).
`c1ccc(-c2cccc(Nc3nccc(NC4CCCCC4)n3)c2)nc1` has an IC50 of 1710 nM (FLT3; enzyme activity, inhibitor).
For `Nc1nc(NCc2ccc(Oc3ccccc3)cc2)nc(-c2c(F)cccc2CO)n1`, the Ki was 5900 nM (MTNR1A; cell-free assay, radioligand).
`c1cncc(-c2cccc(Nc3nccc(NC4CCCCC4)n3)c2)c1` has a Kd of 560 nM (Ephrin type-B receptor 6 (EPHB6, Homo sapiens, UniProt O15197); binding, competition with immobilised ligand).
`CC(C)(C)[C@H](NC(=O)[C@H](CCONC(=N)N)NC(=O)Cc1ccc(CN)cc1)C(=O)N[C@@H](CCCCN)C(=O)NCc1ccc(C(=N)N)cc1` gave a Ki of 10000 nM (F2 trypsin-like site; enzyme activity, inhibitor; pH 8).
`CC(C)c1ccc(NC(=O)O[C@@H](Cn2ccnc2)c2ccc(F)cc2)cc1` gave a Kd of 83 nM (CYP51; binding).
The Kb of `OC[C@@]12C[C@@H]1[C@@H](n1cnc3c(N[C@H](C4CCC4)C4CC4)nc(I)nc31)[C@H](O)[C@@H]2O` is reported as 288 nM (HTR2C; calcium signal, antagonist).
The IC50 of `c1cncc(-c2ccc(Nc3nccc(NC4CCCCC4)n3)cc2)c1` is reported as > 31000 nM (FLT3; enzyme activity, inhibitor).
`O=C(NCCc1cccc2ccccc12)C1CCC1` has an EC50 of 1660 nM (MTNR1A; cAMP, agonist, TR-FRET).
The Ki of `NC(=S)N/N=C1\C(=O)Nc2ccccc21` is reported as > 10000 nM (Tmem97; ligand displacement, radioligand; cell membranes).
For `CC(C)(C)[C@H](NC(=O)[C@H](CCCNC(=N)N)NC(=O)Cc1ccc(CN)cc1)C(=O)N[C@@H](CCONC(=N)N)C(=O)NCc1ccc(C(=N)N)cc1`, the Ki was 13000 nM (F2 trypsin-like site; enzyme activity, inhibitor; pH 8).
The EC50 of `COC(=O)c1cc(Cn2ccc(C(C)=O)n2)c(C)s1` is reported as 74.9 nM (MTNR1A; cAMP, agonist, luciferase).
The Kd of `O=C(O[C@@H](Cn1ccnc1)c1ccccc1)c1ccc(-c2ccccc2)cc1` is reported as 87 nM (CYP51; binding).
With `Cc1cc(Nc2cc3ncccc3c(N[C@@H]3C[C@H]4CC[C@@H](C3)N4CCC#N)n2)n[nH]1` the Kd was 66 nM (Aurora kinase A (AURKA, Homo sapiens, UniProt O14965); binding, competition with immobilised ligand).
The IC50 of `c1cncc(-c2cccc(Nc3nccc(NC4CC4)n3)c2)c1` is reported as < 6 nM (FLT3; enzyme activity, inhibitor).
For `CCc1nc2cc(OCCCCN3CCC(c4cccc(Cl)c4Cl)CC3)ccc2s1`, the Ki was 210 nM (HTR2C; cell-free assay, radioligand).
`O=C(NCCN1CCCCC1)c1cc(Br)ccc1OCCF` gave a Ki of 10.2 nM (Tmem97; ligand displacement, radioligand; cell membranes).
For `c1ccc(Nc2nccc(NC3CCCCC3)n2)cc1`, the IC50 was 1890 nM (FLT3; enzyme activity, inhibitor).
`O=C(Nc1ccc(Sc2ccc([N+](=O)[O-])cc2)cc1)O[C@@H](Cn1ccnc1)c1ccc(Cl)cc1` gave a Kd of 715 nM (CYP51; binding).
The EC50 of `CCOc1ccc(CNc2cccnc2)cc1` is reported as 63.5 nM (MTNR1A; cAMP, agonist, luciferase).
For `COCC(CNC(C)=O)c1cccc2ccc(OC)cc12` (stereo not shown), the EC50 was 3.09 nM (MTNR1A; β-arrestin recruitment, agonist).
With `CCOC(=O)c1nc(N(C)CCc2cnccn2)ccc1Br` the EC50 was 29.4 nM (MTNR1A; cAMP, agonist, luciferase).
For `Cn1cc(C[C@@H](N)C(=O)O)c2ccccc21`, the Ki was 810000 nM (Dihydrofolate reductase (DHFR, Homo sapiens, UniProt P00374); enzyme activity, inhibitor; pH 7).
For `CCC(=O)NC1Cc2ccccc2C(c2ccccc2)C1` (stereo not shown), the EC50 was 759 nM (MTNR1A; β-arrestin recruitment, agonist).
`C[C@@H]1Cc2ccccc2N1C(=O)NCCCCN(C)[C@@H]1Cc2cccc3[nH]c(=O)n(c23)C1` gave a Ki of > 10000 nM (HTR2C; ligand displacement, radioligand).
`CC(C)(C)[C@H](NC(=O)[C@H](CCCNC(=N)N)NC(=O)Cc1ccc(CNC(=N)N)cc1)C(=O)N[C@@H](CCONC(=N)N)C(=O)NCc1ccc(C(=N)N)cc1` has a Ki of 9600 nM (F2 trypsin-like site; enzyme activity, inhibitor; pH 8).
With `COc1ccc2[nH]cc(CCNC(C)=O)c2c1I` the EC50 was 52.5 nM (MTNR1A; β-arrestin recruitment, agonist).
The IC50 of `NC(=O)c1ccc(Nc2nccc(NC3CCCCC3)n2)cc1` is reported as 14 nM (FLT3; enzyme activity, inhibitor).
`O=C(NCCN1CCCCC1)c1ccc(OCCF)c(Br)c1` has a Ki of 42.8 nM (Tmem97; ligand displacement, radioligand; cell membranes).
The EC50 of `COc1ccc2c(c1)N(Cc1cc(=O)c(OC)co1)CCO2` is reported as 0.56 nM (MTNR1A; cAMP, agonist, luciferase).
For `COc1ccc2c(c1)C(CNC(N)=O)Cc1ccccc1C2` (stereo not shown), the EC50 was 28.2 nM (MTNR1A; GTPγS binding, agonist, radiometric; cell membranes).
For `CC(C)Nc1ccnc(Nc2cccc(-c3cc[nH]n3)c2)n1`, the IC50 was 42 nM (FLT3; enzyme activity, inhibitor).
`Cc1cnc(-c2ccc(-c3ccc(NC(=O)Nc4c(F)cc(F)cc4F)cc3F)c3c2C(=O)NC3)[nH]1` has a Kd of 1.1 nM (Aurora kinase C (AURKC, Homo sapiens, UniProt Q9UQB9); binding, competition with immobilised ligand).
The EC50 of `COc1cc2c(CCNC(C)=O)c[nH]c2cc1I` is reported as 6.61 nM (MTNR1A; cAMP, agonist, TR-FRET).
`c1cncc(-c2cccc(Nc3nccc(NC4CCOCC4)n3)c2)c1` has an IC50 of 185 nM (FLT3; enzyme activity, inhibitor).
With `COc1cc2c(cc1OC)CN(CCCCn1ccc3c(OC)cccc31)C2` the Ki was 6.3 nM (Tmem97; ligand displacement, radioligand; cell membranes).
`Cc1cc2nc3c(=O)[nH]c(=O)nc-3n(C[C@H](O)[C@H](O)[C@H](O)COP(=O)(O)OP(=O)(O)OC[C@H]3O[C@@H](n4cnc5c(N)ncnc54)[C@H](O)[C@@H]3O)c2cc1C` gave a Kd of 141 nM (DNA topoisomerase 2-alpha (TOP2A, Homo sapiens, UniProt P11388); binding; lysate).
`COc1ccc(CNc2cccnc2)cc1Br` gave an EC50 of 49 nM (MTNR1A; cAMP, agonist, luciferase).
`O=C(NCCCn1ccnc1)O[C@H](Cn1ccnc1)c1ccc(F)cc1` gave a Kd of 600 nM (CYP51; binding).
`COC(=O)c1cc(CSc2nnc(C3CC3)[nH]2)cs1` has an EC50 of 7.57 nM (MTNR1A; cAMP, agonist, luciferase).
`CCc1ccc2scc(CCNC(C)=O)c2c1` has an EC50 of 39.8 nM (MTNR1A; cAMP, agonist, TR-FRET).
With `COc1cccc2c1CCN(C(=O)c1c[nH]nc1-c1ccc(Cl)s1)C2` the EC50 was 76.3 nM (MTNR1A; cAMP, agonist, luciferase).
The EC50 of `COc1ccc2ncn(CCNC(C)=O)c2c1` is reported as 871 nM (MTNR1A; β-arrestin recruitment, agonist).
